Arbovirus anti: arbovirus infection inhibition; arbovirus infection cell-based antiviral screen; inhibition, % at 10 µM; actives 0.37% (n = 200,000); AID 1251; in the data active = inhibition above about 30%
PKD1 inh: PKD1 (human) kinase inhibition; Q15139; PKD1 kinase fluorescence polarization assay; inhibition, % (test concentration not listed); actives 0.056% (n = 200,000); AID 797
Target sequence (Q15139 whole entry, looked up): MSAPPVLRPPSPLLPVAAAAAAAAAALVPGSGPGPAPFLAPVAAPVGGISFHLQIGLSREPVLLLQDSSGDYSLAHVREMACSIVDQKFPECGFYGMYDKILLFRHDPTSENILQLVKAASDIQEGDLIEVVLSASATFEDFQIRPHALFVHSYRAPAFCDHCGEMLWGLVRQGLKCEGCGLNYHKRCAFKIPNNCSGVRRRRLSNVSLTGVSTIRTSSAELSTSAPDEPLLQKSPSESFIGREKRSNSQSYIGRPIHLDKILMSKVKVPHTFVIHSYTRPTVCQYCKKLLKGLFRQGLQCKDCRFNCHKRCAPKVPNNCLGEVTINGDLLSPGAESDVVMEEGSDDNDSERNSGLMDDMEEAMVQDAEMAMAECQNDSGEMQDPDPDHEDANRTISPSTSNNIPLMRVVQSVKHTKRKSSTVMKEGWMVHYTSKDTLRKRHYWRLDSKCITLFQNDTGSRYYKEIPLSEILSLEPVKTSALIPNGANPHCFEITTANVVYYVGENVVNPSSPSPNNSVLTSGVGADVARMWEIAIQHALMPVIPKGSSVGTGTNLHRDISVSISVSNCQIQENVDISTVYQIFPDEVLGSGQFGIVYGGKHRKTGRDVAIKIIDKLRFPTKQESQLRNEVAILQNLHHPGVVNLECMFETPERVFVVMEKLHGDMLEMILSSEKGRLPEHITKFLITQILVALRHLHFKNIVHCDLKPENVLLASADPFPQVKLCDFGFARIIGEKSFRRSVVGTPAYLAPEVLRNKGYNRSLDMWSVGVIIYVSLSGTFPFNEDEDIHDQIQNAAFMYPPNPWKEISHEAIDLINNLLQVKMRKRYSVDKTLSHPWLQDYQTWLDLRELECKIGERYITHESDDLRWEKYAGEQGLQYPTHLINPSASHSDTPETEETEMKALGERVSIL
Wee1 degr inh: inhibitors of human Wee1 degradation. AID 1321. HeLa Luc-Wee1K328M stability, luciferase luminescence; 100% = proteasome inhibitor MG132 effect. reporter increase, % at 5 µM. P30291. actives 1.2% (n = 220,000);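 active = activation above the mean of all tested compounds plus 3 SD, set per screening run, cut at about 8.8% in these data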;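 also: cells exposed to compound for 20 h before luminescence read; 0% = DMSO alone and 100% = MG132 at 30 µM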
Lmaj promast: Leishmania major promastigote growth inhibition; actives 9% (n = 200,000); Leishmania major promastigotes, resazurin fluorescence viability; AID 1063; inhibition, % at 10 µM;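 also: promastigotes grown with compound for 44 hours at 28 °C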
CHOP inhibitor: CHOP inhibition in unfolded protein response; CHO-K1 CHOP-promoter luciferase, tunicamycin-induced, 15-18 h; inhibition, % at 10 µM; actives 3.8% (n = 220,000);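 active = compounds that reduced the stress-induced luciferase reporter signal by more than about 70% of percent inhibition, limit read from the data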;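 also: 0% = tunicamycin plus vehicle and 100% = wells without tunicamycin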
Rad51 HR inh: blocks human Rad51 in homologous recombination; Q06609; hRad51 DNA strand exchange, fluorescence dequenching; inhibition, % at 10 µM; actives 0.085% (n = 200,000);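 active = inhibition above 40% at the single screening dose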;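 also: 0% = DMSO control wells and 100% = blanks with heterologous ssDNA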
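Read-out basis: percent inhibition relative to plate controls and blanks / Assay system: human Rad51 nucleoprotein filaments preassembled on unlabelled ssDNA / Timing: filaments 15 min 37 °C, then compound 30 min / Control set: per-plate controls and blanks / Technique: fluorescence dequenching at 485/520 nm / Compound: 10 µM final, single point / Also added: Fluorescein- and BHQ1-tagged 47-mer duplex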
* = called active by the depositor. A selection: hits, their analogues and other compounds. The true share with any hit is near 12%. Rule as the data show it, unless noted: active = inhibition above about 50%; inactive = the rest.

COc1cc2c(cc1NC(=O)C(C)OC(=O)/C=C/c1ccc(OC(F)F)cc1)oc1ccccc12 (stereo unspecified) was read as Arbovirus anti 0.2, PKD1 inh 1.6, Wee1 degr inh -1.6, Lmaj promast 80.5*, CHOP inhibitor 24.9 and Rad51 HR inh -2.2.
Screening Cc1ccc(CN2CCN(CC(=O)N/N=C/c3ccc(C)o3)CC2)cc1 returned Wee1 degr inh 2.3 and CHOP inhibitor 5.2.
For COC(=O)CN1C(=S)N(Cc2ccccc2)C(=O)C1CC(=O)Nc1ccc(OC)cc1 (stereo unspecified) the results were Arbovirus anti -8.1, PKD1 inh 7.2, Wee1 degr inh 4.1, Lmaj promast -1.3, CHOP inhibitor 50.6 and Rad51 HR inh 19.7.
COc1ccc(/C=C/C(O)=C2/C(=O)NC3(C)CC2c2ccccc2O3)c(OC)c1OC (stereo unspecified) was read as Arbovirus anti -11.7, PKD1 inh -2.8, Wee1 degr inh -1.1, Lmaj promast 47.4, CHOP inhibitor -70.1 and Rad51 HR inh -11.2.
For Cc1ccc(NC(=O)Nc2nnc(Cc3ccc([N+](=O)[O-])cc3)s2)cc1C the results were Arbovirus anti 5.5, PKD1 inh 6.3, Wee1 degr inh -1.8, Lmaj promast -7.0, CHOP inhibitor 40.5 and Rad51 HR inh -2.9.
For O=C(CSc1nc2sc3c(c2c(=O)n1-c1ccccc1)CCCC3)NCc1ccco1 the results were Arbovirus anti -3.9, PKD1 inh -1.6, Wee1 degr inh -1.9, Lmaj promast -2.0 and CHOP inhibitor 84.4*.
For CCCCN(C)C1CCN(C(=S)Nc2ccc(OCC)cc2)CC1 the results were Arbovirus anti 2.8, PKD1 inh -10.1, Wee1 degr inh 0.9, Lmaj promast 82.4*, CHOP inhibitor -7.2 and Rad51 HR inh -1.0.
For COc1ccc(N2CCN(c3nc(NC(C)(C)C)nc(N4CCCCC4)n3)CC2)cc1 the results were Arbovirus anti 24.0, PKD1 inh -5.2, Wee1 degr inh -2.5, Lmaj promast 97.1* and CHOP inhibitor 17.6.
Screening NC(=O)CC(NC(=O)Cc1ccc(Br)cc1)c1ccc(N2CCC(Br)CC2)c([N+](=O)[O-])c1 (stereo unspecified) returned CHOP inhibitor 87.1* and Rad51 HR inh -4.3.
CSc1nc(N)nc(SCC(=O)Nc2ccc(Cl)cc2)c1C#N was read as Arbovirus anti 6.1, PKD1 inh -0.3, Wee1 degr inh 1.4, Lmaj promast 99.6*, CHOP inhibitor 9.8 and Rad51 HR inh 6.3.
For COc1cnc(-c2ccccn2)nc1Sc1c(Cl)cccc1Cl the results were Arbovirus anti -4.3, PKD1 inh 3.5, Wee1 degr inh -1.8, Lmaj promast 46.7, CHOP inhibitor 44.2 and Rad51 HR inh 1.1.
`O=C1COc2ccc(C(=O)COC(=O)c3cc(S(=O)(=O)NCc4ccccc4)ccc3O)cc2N1` gave Wee1 degr inh 2.1, CHOP inhibitor 24.9 and Rad51 HR inh 8.1.
CN(c1nc2ccccc2n2c(C3CC3)nnc12)S(=O)(=O)c1ccccc1 was read as Wee1 degr inh -2.3 and CHOP inhibitor 13.2.
`Clc1ccc(OCCCN2CCCCC2)c(Br)c1` gave Arbovirus anti -23.9, PKD1 inh 0.0, Wee1 degr inh -2.3, Lmaj promast 99.1*, CHOP inhibitor 19.9 and Rad51 HR inh -4.7.
O=C(N=Nc1c(O)n(C2OC(=O)c3ccccc32)c2ccccc12)c1ccc(O)cc1 (stereo unspecified) was read as Arbovirus anti -6.5, PKD1 inh 6.3, Wee1 degr inh 1.7, Lmaj promast -0.4 and CHOP inhibitor 78.4*.
Cc1ccc(OCC(=O)Nc2ccc(N3CCN(C(=O)c4ccco4)CC3)cc2)cc1 was read as Arbovirus anti -16.0, PKD1 inh -6.6, Wee1 degr inh -1.6, Lmaj promast 26.6, CHOP inhibitor 28.6 and Rad51 HR inh -5.4.
O=C(CCC1CCCC1)N1CCN(C2CCCC2)CC1 was read as Arbovirus anti 2.0, PKD1 inh -17.7, Wee1 degr inh 1.4, Lmaj promast 94.2* and CHOP inhibitor 12.7.
CC(C)(C)NC(=O)COC(=O)CNC(=O)c1cc(Cl)cc([N+](=O)[O-])c1 was read as Arbovirus anti -1.7, PKD1 inh -5.7, Wee1 degr inh -0.1, Lmaj promast -4.5, CHOP inhibitor 21.3 and Rad51 HR inh -3.2.

Compound activity deposited in PubChem by several laboratories.
